Data published in ChEMBL document CHEMBL1148398, “Design, synthesis, and biological evaluation of thio-containing compounds with serum HDL-cholesterol-elevating properties” (2004).

Key:
Rattus norvegicus [1] = assay: Effect of compound on gain in body weight in 1st group of normal chow-fed male rats after a dose of 1 mg/kg/day; format: functional
In short: (§1)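 Male Sprague–Dawley CD rats (60–80 g) on standard chow under a reversed 12 h light/dark cycle. Compound was suspended in 1.3% Tween 80/0.25% CMC and given as a single daily oral gavage dose for 4 days. Rats were fasted overnight and killed 24 h after the last dose. Serum ALT, AST, ALKP and LDH were read on a clinical analyzer. Weight gain was start versus end weight. Mean ± SEM, n = 6.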

Rattus norvegicus [2] = assay: Effect of compound on gain in body weight in 4th group of normal chow-fed male rats after a dose of 10 mg/kg/day; format: functional; in short: as §1
Rattus norvegicus [3] = assay: Effect of compound on alanine aminotransferase (ALT) levels in 7th group of normal chow-fed male rats after a dose of 100 mg/kg/day; format: functional, organism-based; in short: as §1
Rattus norvegicus [4] = assay: Effect of compound on alkaline phosphatase (ALKP) levels in 2nd group of normal chow-fed male rats after a dose of 2 mg/kg/day; format: functional, organism-based; in short: as §1
Rattus norvegicus [5] = assay: Effect of compound on relative liver weight in 4th group of normal chow-fed male rats after a dose of 10 mg/kg/day; format: functional
In short: (§2)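 Chow-fed male Sprague–Dawley CD rats, 60–80 g, dosed by oral gavage once daily for 4 days in 1.3% Tween 80/0.25% CMC. Fasted overnight and sacrificed 24 h after the last dose. Liver weight expressed as % of body weight at termination. Six per group, mean ± SEM.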

Rattus norvegicus [6] = assay: Effect of compound on relative liver weight in 6th group of normal chow-fed male rats after a dose of 50 mg/kg/day; format: functional; in short: as §2
Rattus norvegicus [7] = assay: Effect of compound on thyroxine levels in 5th group of normal chow-fed male rats after a dose of 20 mg/kg/day; format: functional, organism-based
In short: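 Male Sprague–Dawley CD rats, 60–80 g, on standard chow with reverse 12 h light/dark cycle. One oral gavage dose daily for 4 days, suspended in 1.3% Tween 80 and 0.25% CMC. Fasted overnight; sacrificed 24 h after the last dose. Serum TC on clinical analyzer, lipoproteins by FPLC with cholesterol per fraction, T4 on analyzer. Mean ± SEM, six rats per group.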

Rattus norvegicus [8] = assay: Effect of compound on total plasma cholesterol levels in 5th group of normal chow-fed male rats after a dose of 20 mg/kg/day; format: functional, organism-based
In short: (§3)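 Male Sprague–Dawley CD rats (60–80 g) on Purina 5001 chow with a reverse 12 h light/dark cycle. Dosed once daily by oral gavage for 4 days, suspended in 1.3% Tween 80 / 0.25% CMC. Fasted overnight and bled 24 h after the last dose. Serum TC and glycerol-blanked TG measured enzymatically; VLDL-C by FPLC fractionation with cholesterol assay. n=6, mean ± SEM.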

Rattus norvegicus [9] = assay: Effect of compound on lactic dehydrogenase (LDH) levels in 4th group of normal chow-fed male rats after a dose of 10 mg/kg/day; format: functional, organism-based
In short: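 Male Sprague–Dawley CD rats, 60–80 g, on chow with a reverse 12 h light/dark cycle. Given one oral gavage dose daily for 4 days, suspended in 1.3% Tween 80/0.25% CMC. Fasted overnight and sacrificed 24 h after the last dose for blood and liver. Serum liver enzymes read on a clinical analyzer. Six per group, mean ± SEM.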

Rattus norvegicus [10] = assay: Effect of compound on lactic dehydrogenase (LDH) levels in 1st group of normal chow-fed male rats after a dose of 1 mg/kg/day; format: functional, organism-based; in short: as §1
Rattus norvegicus [11] = assay: Effect of compound on very low-density lipoprotein cholesterol levels in 2nd group of normal chow-fed male rats after a dose of 2 mg/kg/day; format: functional, organism-based; in short: as §3
[12] = Effect on serum lipids in 2nd group of normal chow-fed male rats after a dose of 2 mg/kg/day was evaluated as ratio of total plasma cholesterol levels to high-density lipoprotein cholesterol levels; format: functional
In short: (§4)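 Male Sprague–Dawley CD rats, 60–80 g, chow-fed, dosed by oral gavage daily for 4 days in 1.3% Tween 80/0.25% CMC. Fasted overnight, bled 24 h after the last dose. Serum total cholesterol by enzymatic reagent; HDL-C from cholesterol in FPLC fractions; TPC/HDL-C ratio calculated. Six per group, mean ± SEM.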

[13] = Effect on serum lipids in 3rd group of normal chow-fed male rats after a dose of 5 mg/kg/day was evaluated as ratio of total plasma cholesterol levels to high-density lipoprotein cholesterol levels; format: functional; in short: as §4
[14] = Effect on serum lipids in 4th group of cholesterol-fed male hamsters at 100 mg/kg/day after 14 days of treatment was evaluated as ratio of total cholesterol levels to high-density lipoprotein cholesterol levels; format: functional
In short: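 Male Syrian Golden hamsters on chow plus 0.25% cholesterol, 2 weeks before and during dosing. Oral gavage for 14 days in 2% Tween 80/saline. Fasted 4 h before sacrifice. Serum total cholesterol measured enzymatically; HDL-C from cholesterol in FPLC lipoprotein fractions; TC/HDL-C ratio calculated. Six per group, mean ± SEM.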

Mesocricetus auratus [15] = assay: Effect of compound on liver weight in 3rd group of cholesterol-fed male hamsters at 30 mg/kg/day after 14 days of treatment
Cricetinae gen. sp. [16] = assay: Effect of compound on thyroxine levels in 3rd group of cholesterol-fed male hamsters at 30 mg/kg/day after 14 days of treatment; details: Mesocricetus auratus
Cricetinae gen. sp. [17] = assay: Effect of compound on thyroxine levels in 4th group of cholesterol-fed male hamsters at 100 mg/kg/day after 14 days of treatment; details: Mesocricetus auratus
Mesocricetus auratus [18] = assay: Effect of compound on gain in body weight in 2nd group of cholesterol-fed male hamsters at 10 mg/kg/day after 14 days of treatment
Mesocricetus auratus [19] = assay: Effect of compound on gain in body weight in 3rd group of cholesterol-fed male hamsters at 30 mg/kg/day after 14 days of treatment
Cricetinae gen. sp. [20] = assay: Effect of compound on total plasma cholesterol levels in 3rd group of cholesterol-fed male hamsters at 30 mg/kg/day after 14 days of treatment; details: Mesocricetus auratus
Cricetinae gen. sp. [21] = assay: Effect of compound on alkaline phosphatase (ALKP) levels in 2nd group of cholesterol-fed male hamsters at 10 mg/kg/day after 14 days of treatment; details: Mesocricetus auratus
Cricetinae gen. sp. [22] = assay: Effect of compound on alkaline phosphatase (ALKP) levels in 3rd group of cholesterol-fed male hamsters at 30 mg/kg/day after 14 days of treatment; details: Mesocricetus auratus
Cricetinae gen. sp. [23] = assay: Effect of compound on aspartate aminotransferase (AST) levels in 4th group of cholesterol-fed male hamsters at 100 mg/kg/day after 14 days of treatment; details: Mesocricetus auratus
Cricetinae gen. sp. [24] = assay: Effect of compound on high-density lipoprotein cholesterol levels in 4th group of cholesterol-fed male hamsters at 100 mg/kg/day after 14 days of treatment; details: Mesocricetus auratus
Cricetinae gen. sp. [25] = assay: Effect of compound on very low-density lipoprotein cholesterol levels in 2nd group of cholesterol-fed male hamsters at 10 mg/kg/day after 14 days of treatment; details: Mesocricetus auratus

For `CCN1CC(=O)N(c2cc(Cl)ccc2C)C1=S`, the Body weight (Rattus norvegicus [1]) was 26.3 g, the Body weight (Rattus norvegicus [2]) was 33.2 g and the Level (Rattus norvegicus [3]) was 67 U l-1. For the same molecule, the Level (Rattus norvegicus [4]) was 373 U l-1, the Relative liver weight (Rattus norvegicus [5]) was 4.3% and the Relative liver weight (Rattus norvegicus [6]) was 4%. It also gave a Serum level (Rattus norvegicus [7]) of 4.05 µg/dL, a Serum level (Rattus norvegicus [8]) of 84 mg/dL and a Level (Rattus norvegicus [9]) of 553 U l-1. The Level (Rattus norvegicus [10]) was 724 U l-1, the Serum level (Rattus norvegicus [11]) was 2.8 mg/dL and the Ratio [12] was 1.37. For the same molecule, the Ratio [13] was 1.39, the Ratio [14] was 1.95 and the Liver weight (Mesocricetus auratus [15]) was 8.5 g. The Serum level (Cricetinae gen. sp. [16]) was 4.73 µg/dL, the Serum level (Cricetinae gen. sp. [17]) was 4.02 µg/dL and the Body weight (Mesocricetus auratus [18]) was 9.5 g. The Body weight (Mesocricetus auratus [19]) was 8.2 g, the Serum level (Cricetinae gen. sp. [20]) was 372 mg/dL and the Level (Cricetinae gen. sp. [21]) was 147 U l-1. The Level (Cricetinae gen. sp. [22]) was 136 U l-1, the Level (Cricetinae gen. sp. [23]) was 424 U l-1 and the Serum level (Cricetinae gen. sp. [24]) was 191 mg/dL. For the same molecule, the Serum level (Cricetinae gen. sp. [25]) was 102 mg/dL.
